14 compounds from ChEMBL document CHEMBL4431374, “Synthesis and Antitubercular Activity of New Benzo[b]thiophenes” (ACS Med Chem Lett, 2016) can be followed below.

One may read the MIC90 as an inhibitory concentration at the 90% level, which refers to growth in some studies and to a panel of isolates in others. Low values mean greater potency, high ones weaker potency.

The structures appear in SMILES notation. In brackets after ≈: the same amount, converted by molar mass. Activity calls are given as the source filed them. No cut-off for these calls is given here.

Holding throughout (format): functional
Test [1] has as its system Mycobacterium tuberculosis. Kind of test: Antitubercular activity against drug resistant dormant Mycobacterium tuberculosis H37Ra ATCC 25177 after 12 days by XTT reduction menadione assay. The conditions noted are these: H37Ra ATCC 25177, 288 h. The method in brief: (§1)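 H37Ra was tested by microdilution in 96-well plates, at 30–0.001 μg/mL in one-third dilutions. Each plate carried a rifampicin and isoniazid dilution series as positive controls. Growth was scored by XTT reduction menadione assay (XRMA) and cross-checked by a final absorbance reading at 600 nm.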
(Tetrazolium assays rely on reduction of a dye to a coloured formazan, in cell work by metabolically active cells.)

In test [2] the test system is Mycobacterium tuberculosis variant bovis BCG. Kind of test: Antitubercular activity against drug resistant dormant Mycobacterium bovis BCG ATCC 35734 at 3 to 30 ug/ml after 12 days by nitrate reductase assay.
Test [3] has the same test system. The experiment in a line: Antitubercular activity against dormant Mycobacterium bovis BCG ATCC 35734 after 12 days by nitrate reductase assay. The conditions noted are these: for MIC90: ATCC 35734, 288 h.
Test [4] has the same test system. Kind of test: Antitubercular activity against active Mycobacterium bovis BCG ATCC 35734 after 8 days by nitrate reductase assay. To be noted: for MIC90: ATCC 35734, 192 h.
Test [5] concerns Mycobacterium tuberculosis. Kind of test: Antitubercular activity against drug resistant active Mycobacterium tuberculosis H37Ra ATCC 25177 after 8 days by XTT reduction menadione assay. The conditions noted are these: H37Ra ATCC 25177, 192 h. In outline:
as §1

For `O=C(CC(=O)c1ccccc1O)c1cc2ccccc2s1`, the MIC90 in test [1] turned out to be 2.87 µg/mL (≈ 9.68 µM); in test [3], 1.36 µg/mL (≈ 4.59 µM); in test [4] it was 2.34 µg/mL (≈ 7.9 µM); in test [5], 12.4 µg/mL (≈ 41.9 µM). Further, the Activity in test [2] is given as more than 97%.

For the compound `CO[C@H]1/C=C/O[C@@]2(C)Oc3c(C)c(O)c4c(O)c(c(/C=N/N5CCN(C)CC5)c(O)c4c3C2=O)NC(=O)/C(C)=C\C=C\[C@H](C)[C@H](O)[C@@H](C)[C@@H](O)[C@@H](C)[C@H](OC(C)=O)[C@@H]1C` [RIFAMPIN], the MIC90 in test [1] is more than 10 µg/mL; in test [3], 0.0042 µg/mL (≈ 0.0051 µM); in test [4], 0.004 µg/mL (≈ 0.00486 µM); in test [5] it was more than 10 µg/mL.

In test [3], `Cc1ccc(O)c(C(=O)CC(=O)c2cc3ccccc3s2)c1` came in with an MIC90 of 0.71 µg/mL (≈ 2.29 µM).

`Cc1cc(O)c(C(=O)CC(=O)c2cc3ccccc3s2)cc1Cl` came in with an Activity in test [2] of more than 97%. In addition, the MIC90 in test [3] is 0.9 µg/mL (≈ 2.61 µM); in test [4] it was 0.56 to 1.9 µg/mL (≈ 1.62 to 5.51 µM).

With `Cc1ccc2oc(-c3cc4ccccc4s3)cc(=O)c2c1`, the MIC90 in test [1] turned out to be 7.22 µg/mL (≈ 24.7 µM); in test [3], 0.61 µg/mL (≈ 2.09 µM); in test [4], 0.62 µg/mL (≈ 2.12 µM); in test [5], 22.9 µg/mL (≈ 78.2 µM).

As to `Oc1ccc(Cl)cc1-c1cc(-c2cc3ccccc3s2)[nH]n1`, in test [2], the Activity was more than 97%.

`O=C(CC(=O)c1cc(Br)ccc1O)c1cc2ccccc2s1`: the MIC90 in test [1] amounted to 7.11 µg/mL (≈ 18.9 µM); in test [3] it was 1.77 µg/mL (≈ 4.72 µM); in test [4], 1.16 µg/mL (≈ 3.09 µM); in test [5] it was 8.04 µg/mL (≈ 21.4 µM). Besides, the Activity in test [2] is more than 97%.

In the case of `Cc1cc2oc(-c3cc4ccccc4s3)cc(=O)c2cc1Cl`, the MIC90 came to 9.1 µg/mL (≈ 27.8 µM) in test [1], 0.6 µg/mL (≈ 1.84 µM) in test [3], 0.56 µg/mL (≈ 1.71 µM) in test [4] and 9.58 µg/mL (≈ 29.3 µM) in test [5].

With `O=C(CC(=O)c1cc(Cl)ccc1O)c1cc2ccccc2s1`, the MIC90 is 2.73 µg/mL (≈ 8.25 µM) in test [1], 2.7 µg/mL (≈ 8.16 µM) in test [3], 2.22 µg/mL (≈ 6.71 µM) in test [4] and 5.3 µg/mL (≈ 16 µM) in test [5]. The same compound yielded an Activity in test [2] of more than 97%.

For `Cc1ccc(O)c(-c2cc(-c3cc4ccccc4s3)[nH]n2)c1`, in test [2], the Activity was more than 97%.

As to `NNC(=O)c1ccncc1` [ISONIAZID], the MIC90 is more than 10 µg/mL in test [1], 0.0078 µg/mL (≈ 0.0569 µM) in test [3], 0.075 µg/mL (≈ 0.547 µM) in test [4] and more than 10 µg/mL in test [5].

In test [2], `Oc1ccccc1-c1cc(-c2cc3ccccc3s2)[nH]n1` displayed an Activity of more than 97%.

`Cc1ccc(C(=O)CC(=O)c2cc3ccccc3s2)c(O)c1`: the MIC90 came to 9.42 µg/mL (≈ 30.4 µM) in test [1], 1.61 µg/mL (≈ 5.19 µM) in test [3], 1.68 µg/mL (≈ 5.41 µM) in test [4] and 8.97 µg/mL (≈ 28.9 µM) in test [5]. The compound also returned an Activity in test [2] of more than 97%.

As to `O=C(CC(=O)c1cc(Cl)cc(Cl)c1O)c1cc2ccccc2s1`, the outcome in test [3] and in test [4] was Active.
